Results taken from ChEMBL document CHEMBL3621189, “Identification of non-peptidic cysteine reactive fragments as inhibitors of cysteine protease rhodesain” (Bioorg Med Chem Lett, 2015).
pIC50: −log10 of the molar value. Calls of active or inactive are those of the source. The rule behind the calls is not given here.

Columns and labels:
[1] = target: Rhodesain (Trypanosoma brucei rhodesiense) (UniProt Q95PM0); assay: Time-dependent inhibition of Trypanosoma brucei rhodesiense Rhodesain expressed in Pichia pastoris using Z-Phe-Arg-AMC as substrate assessed as ratio of Kinact to Ki preincubated for 30 mins followed by substrate addition measured for 7 mins by fluorescence assay
Chain of Rhodesain (Trypanosoma brucei rhodesiense) (Q95PM0 1-450): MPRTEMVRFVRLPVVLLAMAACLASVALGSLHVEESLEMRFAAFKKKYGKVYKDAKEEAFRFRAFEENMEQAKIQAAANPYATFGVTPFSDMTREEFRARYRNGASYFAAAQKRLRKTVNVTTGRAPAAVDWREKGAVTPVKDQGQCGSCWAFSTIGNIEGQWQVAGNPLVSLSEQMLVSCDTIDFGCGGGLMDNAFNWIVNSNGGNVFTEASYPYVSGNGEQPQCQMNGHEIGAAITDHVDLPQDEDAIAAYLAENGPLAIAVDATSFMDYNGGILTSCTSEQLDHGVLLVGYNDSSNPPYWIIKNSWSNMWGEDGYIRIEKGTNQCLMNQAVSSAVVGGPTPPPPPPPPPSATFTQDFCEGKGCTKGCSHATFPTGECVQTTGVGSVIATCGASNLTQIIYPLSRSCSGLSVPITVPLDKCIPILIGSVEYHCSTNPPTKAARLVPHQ

[2] = system: Trypanosoma brucei brucei; assay: Antitrypanosomal activity against Trypanosoma brucei brucei 427 assessed as growth inhibition after 24 hrs by Alamar Blue assay; type: functional, organism-based; conditions: Trypanosoma brucei, 427, 24 h
HepG2 = assay: Cytotoxicity against human HepG2 cells after 72 hrs by MTT assay; type: cell-based; conditions: HepG2, 72 h
[3] = target: Rhodesain (Trypanosoma brucei rhodesiense) (UniProt Q95PM0); assay: Inhibition of Trypanosoma brucei rhodesiense Rhodesain expressed in Pichia pastoris using Z-Phe-Arg-AMC as substrate at 10 uM preincubated for 30 mins followed by substrate addition by fluorescence assay relative to control
Outline: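 Single-concentration enzymatic screen of a 200-member cysteine-reactive electrophilic fragment library at 10 μM against rhodesain, scored as percent inhibition. Actives were retested at 10 μM in a confirmatory enzymatic assay.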

Structure (SMILES)	inhibition [1]	pIC50 [2]	pIC50 (HepG2)	inhibition [3] [%]	Ratio [1] [M⁻¹ s⁻¹]
CC(C)CC(=O)N1CCC(C(=O)NC/C=C/S(C)(=O)=O)CC1	inactive	< 4.30	< 3.82	< 40	
Cc1nc(-c2ccccc2F)sc1C(=O)NC/C=C/S(C)(=O)=O		4.52	4.16	< 40	3.47
Cc1ccc(-c2cc(C(=O)NC/C=C/S(C)(=O)=O)no2)cc1	inactive	4.53	4.12	< 40	
COC(=O)/C=C/CNC(=O)c1cc(-c2ccc(C)cc2)on1		4.36	< 3.82		13.2
COC(=O)/C=C/CNC(=O)c1sc(-c2ccccc2F)nc1C		4.52	< 3.82		18.3
COC(=O)/C=C/CNC(=O)C1CCN(C(=O)CC(C)C)CC1	inactive	< 4.30	< 3.82	< 40	
